These results are taken from ChEMBL document CHEMBL1139138, “Pyrrolidine-constrained phenethylamines: The design of potent, selective, and pharmacologically efficacious dipeptidyl peptidase IV (DPP4) inhibitors from a lead-like screening hit” (Bioorg Med Chem Lett, 2007).

Data set [1] is described as follows: Half life in human liver microsome. The data set is classed as ADME. Conditions: liver microsomes. The method in brief: (§1)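 Stability on incubation with rat or human liver microsomes, expressed as half-life.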
The nature of data set [2]: Half life in rat liver microsome. Format: ADME. To be noted: liver microsomes. The procedure, abridged: as §1
Another data set concerns the target Cytochrome P450 2D6 (Homo sapiens, UniProt P10635). The experiment in a line: Inhibition of CYP2D6. The data set is classed as ADME.
In the next data set the target is T1, Prolyl endopeptidase (Homo sapiens, UniProt P48147).
T1 sequence (P48147 whole entry): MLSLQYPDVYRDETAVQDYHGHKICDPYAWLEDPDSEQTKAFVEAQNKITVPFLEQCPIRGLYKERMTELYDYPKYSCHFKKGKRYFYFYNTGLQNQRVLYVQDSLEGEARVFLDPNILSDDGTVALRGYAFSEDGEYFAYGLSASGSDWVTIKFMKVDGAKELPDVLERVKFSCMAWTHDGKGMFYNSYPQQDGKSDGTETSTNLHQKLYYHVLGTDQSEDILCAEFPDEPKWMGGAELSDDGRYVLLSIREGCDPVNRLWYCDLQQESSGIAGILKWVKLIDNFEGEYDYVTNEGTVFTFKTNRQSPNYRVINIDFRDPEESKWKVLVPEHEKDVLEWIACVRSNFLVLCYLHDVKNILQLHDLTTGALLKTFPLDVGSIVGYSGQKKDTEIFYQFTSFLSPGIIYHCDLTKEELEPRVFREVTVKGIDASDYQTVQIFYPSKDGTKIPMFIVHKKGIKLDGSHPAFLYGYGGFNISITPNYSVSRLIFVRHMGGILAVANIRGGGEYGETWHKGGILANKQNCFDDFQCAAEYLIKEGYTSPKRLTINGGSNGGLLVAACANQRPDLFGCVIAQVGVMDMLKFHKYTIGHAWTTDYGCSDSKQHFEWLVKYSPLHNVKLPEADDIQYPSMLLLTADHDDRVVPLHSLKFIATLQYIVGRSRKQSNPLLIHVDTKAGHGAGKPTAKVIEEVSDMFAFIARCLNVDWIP
The experiment in a line: Inhibition of human POP.

Data set [3] can be described thus: Cmax in Sprague-Dawley rat at 5 mg/kg, po. The data set is classed as ADME, organism-based. Set-up: dose 5 mg/kg, route oral. To be noted: in vivo. The method in brief:
(§2)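 Pharmacokinetics in rat dosed at 5 mg/kg and in dog and monkey dosed at 2.5 mg/kg. Cmax, t1/2 (terminal) and AUC were taken from oral dosing. F is oral bioavailability. Vss is volume of distribution at steady state.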

Data set [4] in a line: Plasma clearance in Sprague-Dawley rat at 5 mg/kg, po. The data set is classed as ADME, organism-based. Set-up: dose 5 mg/kg, route oral. The method in brief: as §2
Data set [5] in a line: Oral bioavailability in Sprague-Dawley rat at 5 mg/kg, po. The data set is classed as ADME, organism-based. Conditions: in vivo. The procedure, abridged: as §2
Data set [6] concerns Rattus norvegicus. The experiment in a line: AUC in Sprague-Dawley rat at 5 mg/kg, po. Format: ADME, organism-based, Plasma. Set-up: dose 5 mg/kg, route oral. To be noted: in vivo. The method in brief:
as §2

Data set [7] deals with Rattus norvegicus. Put plainly: Volume of distribution at steady state in Sprague-Dawley rat at 5 mg/kg, po. Format: ADME, organism-based. The arrangement: dose 5 mg/kg, route oral. To be noted: in vivo. The method in brief:
as §2

For a further data set, the target named is T2, Prolyl endopeptidase FAP (Homo sapiens, UniProt Q12884).
T2 sequence (Q12884 whole entry): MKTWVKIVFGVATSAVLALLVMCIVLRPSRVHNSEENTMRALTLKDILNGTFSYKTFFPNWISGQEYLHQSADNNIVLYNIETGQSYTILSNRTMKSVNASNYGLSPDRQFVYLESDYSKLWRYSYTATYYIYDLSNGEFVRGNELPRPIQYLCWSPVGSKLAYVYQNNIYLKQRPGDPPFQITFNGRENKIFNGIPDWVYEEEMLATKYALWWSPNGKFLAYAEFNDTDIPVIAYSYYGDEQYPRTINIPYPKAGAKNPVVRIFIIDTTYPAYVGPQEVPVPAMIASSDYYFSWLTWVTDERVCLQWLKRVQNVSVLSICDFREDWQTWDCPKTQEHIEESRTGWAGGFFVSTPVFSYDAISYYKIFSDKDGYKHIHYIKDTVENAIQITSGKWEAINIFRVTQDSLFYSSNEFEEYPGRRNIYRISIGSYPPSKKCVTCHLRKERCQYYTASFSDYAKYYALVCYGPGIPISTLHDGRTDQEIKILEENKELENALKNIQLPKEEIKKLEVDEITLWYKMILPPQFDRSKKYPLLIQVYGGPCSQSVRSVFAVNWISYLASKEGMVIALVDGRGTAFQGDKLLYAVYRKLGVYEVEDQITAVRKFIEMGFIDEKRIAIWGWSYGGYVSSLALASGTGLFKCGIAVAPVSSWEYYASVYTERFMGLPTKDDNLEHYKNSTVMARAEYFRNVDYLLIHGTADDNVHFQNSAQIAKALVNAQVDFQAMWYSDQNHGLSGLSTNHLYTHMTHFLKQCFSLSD
The experiment in a line: Inhibition of human FAPalpha.

Data set [8] can be described thus: Half life in Sprague-Dawley rat at 5 mg/kg, po. Format: ADME, organism-based. Set-up: dose 5 mg/kg, route oral. To be noted: in vivo. The method in brief:
as §2

Another data set deals with Dipeptidyl peptidase 8 (Homo sapiens, UniProt Q6V1X1). The experiment in a line: Inhibition of human DPP8.
Dipeptidyl peptidase 8, sequence (Q6V1X1 whole entry): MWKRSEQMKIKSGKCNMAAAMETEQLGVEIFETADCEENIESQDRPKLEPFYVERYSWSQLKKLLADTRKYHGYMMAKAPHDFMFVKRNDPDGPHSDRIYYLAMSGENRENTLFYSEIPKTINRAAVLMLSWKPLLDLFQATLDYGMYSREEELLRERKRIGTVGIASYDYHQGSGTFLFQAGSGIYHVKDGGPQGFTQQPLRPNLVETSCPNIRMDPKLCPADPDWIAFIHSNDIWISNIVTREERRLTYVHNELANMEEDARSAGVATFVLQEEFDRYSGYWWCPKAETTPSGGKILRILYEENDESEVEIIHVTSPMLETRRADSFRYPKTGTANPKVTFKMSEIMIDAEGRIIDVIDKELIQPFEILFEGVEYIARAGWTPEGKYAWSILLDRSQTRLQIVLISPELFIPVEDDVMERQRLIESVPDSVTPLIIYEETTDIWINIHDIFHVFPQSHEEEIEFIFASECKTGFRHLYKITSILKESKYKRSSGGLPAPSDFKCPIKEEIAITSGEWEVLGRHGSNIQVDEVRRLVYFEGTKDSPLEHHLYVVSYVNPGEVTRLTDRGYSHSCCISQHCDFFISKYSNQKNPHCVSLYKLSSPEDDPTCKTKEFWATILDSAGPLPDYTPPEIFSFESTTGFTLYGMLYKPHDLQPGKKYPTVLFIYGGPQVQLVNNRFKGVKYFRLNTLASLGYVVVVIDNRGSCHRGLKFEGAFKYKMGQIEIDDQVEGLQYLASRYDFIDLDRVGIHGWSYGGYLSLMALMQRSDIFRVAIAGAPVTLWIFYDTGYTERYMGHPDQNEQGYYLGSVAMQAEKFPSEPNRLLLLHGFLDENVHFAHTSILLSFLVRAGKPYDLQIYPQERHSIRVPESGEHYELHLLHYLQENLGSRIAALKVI
In another data set the target is Cytochrome P450 3A4 (Homo sapiens, UniProt P08684). Put plainly: Inhibition of CYP3A4. Format: ADME.
Cytochrome P450 3A4, sequence (P08684 whole entry): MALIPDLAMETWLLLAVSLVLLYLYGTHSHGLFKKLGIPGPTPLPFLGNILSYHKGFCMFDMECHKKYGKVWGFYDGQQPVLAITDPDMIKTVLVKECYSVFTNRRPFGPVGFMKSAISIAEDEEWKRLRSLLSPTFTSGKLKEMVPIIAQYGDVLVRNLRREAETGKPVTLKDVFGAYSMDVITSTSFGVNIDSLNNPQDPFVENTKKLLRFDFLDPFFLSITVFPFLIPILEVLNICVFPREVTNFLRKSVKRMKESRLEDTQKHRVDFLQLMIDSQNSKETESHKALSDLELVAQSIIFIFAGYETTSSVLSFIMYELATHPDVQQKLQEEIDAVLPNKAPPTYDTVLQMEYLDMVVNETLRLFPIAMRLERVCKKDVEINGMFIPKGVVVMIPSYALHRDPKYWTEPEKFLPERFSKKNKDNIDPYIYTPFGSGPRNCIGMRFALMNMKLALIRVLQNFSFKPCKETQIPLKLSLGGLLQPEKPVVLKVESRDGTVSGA
The target of another data set is Dipeptidyl peptidase 9 (Homo sapiens, UniProt Q86TI2). Put plainly: Inhibition of human DPP9.
Dipeptidyl peptidase 9, sequence (Q86TI2 whole entry): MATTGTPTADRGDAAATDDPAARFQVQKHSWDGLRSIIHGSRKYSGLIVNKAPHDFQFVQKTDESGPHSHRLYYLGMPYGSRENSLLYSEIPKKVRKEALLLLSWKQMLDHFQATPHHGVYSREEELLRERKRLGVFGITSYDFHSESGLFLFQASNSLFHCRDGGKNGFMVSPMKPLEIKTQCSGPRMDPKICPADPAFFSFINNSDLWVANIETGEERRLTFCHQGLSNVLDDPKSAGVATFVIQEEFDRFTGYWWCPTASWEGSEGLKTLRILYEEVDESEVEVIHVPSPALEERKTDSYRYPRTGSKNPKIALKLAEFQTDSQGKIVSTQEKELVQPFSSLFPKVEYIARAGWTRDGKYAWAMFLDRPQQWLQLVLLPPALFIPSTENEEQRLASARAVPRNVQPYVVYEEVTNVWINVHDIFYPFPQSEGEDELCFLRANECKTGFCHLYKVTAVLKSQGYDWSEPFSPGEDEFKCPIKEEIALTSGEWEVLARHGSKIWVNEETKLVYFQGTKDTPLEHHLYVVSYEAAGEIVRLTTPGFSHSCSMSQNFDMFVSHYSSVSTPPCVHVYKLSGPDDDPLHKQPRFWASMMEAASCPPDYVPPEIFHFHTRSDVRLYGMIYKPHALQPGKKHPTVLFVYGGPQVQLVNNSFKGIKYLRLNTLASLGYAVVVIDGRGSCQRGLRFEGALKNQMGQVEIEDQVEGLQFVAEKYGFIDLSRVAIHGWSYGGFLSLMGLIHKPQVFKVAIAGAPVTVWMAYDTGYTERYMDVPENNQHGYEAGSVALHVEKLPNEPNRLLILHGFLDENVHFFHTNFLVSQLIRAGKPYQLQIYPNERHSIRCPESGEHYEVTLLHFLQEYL
For a further data set, the target named is Cytochrome P450 2C9 (Homo sapiens, UniProt P11712). Put plainly: Inhibition of CYP2C9. The data set is classed as ADME.
Cytochrome P450 2C9, sequence (P11712 whole entry): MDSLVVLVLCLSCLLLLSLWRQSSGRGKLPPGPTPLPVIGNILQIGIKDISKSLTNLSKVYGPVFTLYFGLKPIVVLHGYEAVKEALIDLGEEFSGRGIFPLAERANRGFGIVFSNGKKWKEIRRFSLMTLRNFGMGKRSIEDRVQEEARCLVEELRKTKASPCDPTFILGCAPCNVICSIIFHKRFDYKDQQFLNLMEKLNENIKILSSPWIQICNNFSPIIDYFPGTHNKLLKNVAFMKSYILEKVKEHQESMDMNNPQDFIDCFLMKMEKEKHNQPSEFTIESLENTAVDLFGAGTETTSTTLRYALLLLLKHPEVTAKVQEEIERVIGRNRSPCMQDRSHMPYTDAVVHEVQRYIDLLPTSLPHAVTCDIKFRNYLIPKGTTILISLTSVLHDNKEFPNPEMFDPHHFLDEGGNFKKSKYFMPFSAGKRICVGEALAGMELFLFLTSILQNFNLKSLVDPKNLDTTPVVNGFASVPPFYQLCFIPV
The target of data set [9] is T3, Dipeptidyl peptidase 4 (Homo sapiens, UniProt P27487). The experiment in a line: Inhibition of human DPP4 by tight binding assay.
T3 sequence (P27487 whole entry): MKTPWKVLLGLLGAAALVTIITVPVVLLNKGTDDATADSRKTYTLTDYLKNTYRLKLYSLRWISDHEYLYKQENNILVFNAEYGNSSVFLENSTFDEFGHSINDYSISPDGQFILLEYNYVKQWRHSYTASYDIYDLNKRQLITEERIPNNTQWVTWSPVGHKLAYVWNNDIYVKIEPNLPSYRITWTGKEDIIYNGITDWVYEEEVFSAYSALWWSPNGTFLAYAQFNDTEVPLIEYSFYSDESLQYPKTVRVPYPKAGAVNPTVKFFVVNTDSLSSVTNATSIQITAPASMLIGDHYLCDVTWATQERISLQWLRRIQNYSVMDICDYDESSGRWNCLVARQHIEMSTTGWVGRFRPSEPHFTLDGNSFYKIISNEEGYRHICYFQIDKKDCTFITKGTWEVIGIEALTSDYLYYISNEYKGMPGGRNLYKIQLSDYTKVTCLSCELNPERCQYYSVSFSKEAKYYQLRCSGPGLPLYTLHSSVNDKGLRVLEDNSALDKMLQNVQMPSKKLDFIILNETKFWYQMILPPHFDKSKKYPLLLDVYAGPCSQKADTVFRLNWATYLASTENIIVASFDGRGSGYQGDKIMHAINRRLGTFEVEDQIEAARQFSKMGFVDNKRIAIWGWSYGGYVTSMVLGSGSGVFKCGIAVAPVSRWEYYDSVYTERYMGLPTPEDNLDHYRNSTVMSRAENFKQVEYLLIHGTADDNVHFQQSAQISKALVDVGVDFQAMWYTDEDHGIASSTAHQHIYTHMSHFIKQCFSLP
Data set [10] deals with T3, Dipeptidyl peptidase 4. The experiment in a line: Inhibition of human DPP4 in presence of rat plasma protein. Format: cell-free.

pIC50, pKi: −log10 of the molar value.

Cytochrome P450 2D6, sequence (P10635 whole entry): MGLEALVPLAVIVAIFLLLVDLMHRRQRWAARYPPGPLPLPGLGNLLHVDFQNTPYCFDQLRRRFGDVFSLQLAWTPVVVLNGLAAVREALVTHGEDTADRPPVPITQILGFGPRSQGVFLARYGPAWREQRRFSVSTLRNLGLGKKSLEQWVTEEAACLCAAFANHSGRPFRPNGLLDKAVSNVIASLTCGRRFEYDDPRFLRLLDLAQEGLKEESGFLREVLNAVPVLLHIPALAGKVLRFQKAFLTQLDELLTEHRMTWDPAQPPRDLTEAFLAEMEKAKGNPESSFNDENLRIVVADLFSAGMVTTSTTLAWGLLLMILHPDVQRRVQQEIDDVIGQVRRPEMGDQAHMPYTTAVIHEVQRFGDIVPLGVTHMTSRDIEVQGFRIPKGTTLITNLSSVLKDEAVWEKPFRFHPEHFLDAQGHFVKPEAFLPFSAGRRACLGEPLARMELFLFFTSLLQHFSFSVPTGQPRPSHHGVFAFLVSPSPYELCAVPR

The half-life is the time needed for the level to fall by half in the phase considered. Low values mean fast loss, high ones slow loss. Take `COc1cccc(CN(C)C(=O)N2CC(N)C(c3ccc(Cl)cc3Cl)C2)c1` (racemic): the half-life in [1] and in data set [2] was > 3 h throughout.
With `NC1CN(c2ccccc2)CC1c1ccc(Cl)cc1Cl` (racemic), the half-life in data set [1] and in data set [2] was > 3 h throughout.
As a reminder, the pIC50 is the negative decadic logarithm of the IC50, by convention in mol/L. Low values mean a large IC50, high ones a small IC50. `Cl.NC1CN(c2cc(-c3ccsc3)ncn2)CC1c1cc(F)c(F)cc1F` (centres undefined): the half-life in [1] and in data set [2] was > 3 h throughout. For the same compound, the pIC50 at Cytochrome P450 2D6 is 5.96.
What is called pKi is −log10 of the Ki, conventionally taken in molar units. The term Cmax denotes the highest concentration seen after dosing. The CL/F is the apparent clearance, not corrected for the fraction that reaches the circulation. In general, AUC refers to the area under the concentration-time curve, a measure of exposure. Read a low AUC as low exposure. Regarding `CS(=O)(=O)c1cccc(-c2cc(N3CC(N)C(c4cc(F)c(F)cc4F)C3)ncn2)c1` (centres undefined), the pKi on Prolyl endopeptidase and at Prolyl endopeptidase FAP was < 4.52 throughout. This compound came in with a Cmax in data set [3] of 1810 ng/mL. In data set [4], this compound gave a CL/F of 4.33 mL/min/kg. The bioavailability in data set [5] was 110%. Also, in the data set on Rattus norvegicus [6], the AUC came to 22000 ng·h/mL. The Vdss in the data set on Rattus norvegicus [7] turned out to be 1.44 L/kg. Moreover, the half-life was > 3 h in data set [1], 3.8 h in data set [8] and > 3 h in data set [2].
As to `NC1CN(c2ccccn2)CC1c1ccc(Cl)cc1Cl` (racemic), the half-life in data set [1] and in data set [2] was > 3 h in each case.
In the case of `NC1CN(c2cc(-c3ccc(C(=O)O)cc3)ncn2)CC1c1cc(F)c(F)cc1F` (centres undefined), the half-life in data set [1] and in [2] was > 3 h in each case.
As for `CCNC(=O)N1CC(N)C(c2ccc(Cl)cc2Cl)C1` (racemic), the half-life in data set [1] and in data set [2] was > 3 h throughout.
In the case of `Cc1cccc(COC(=O)N2CC(N)C(c3ccc(Cl)cc3Cl)C2)n1` (racemic), the half-life in [1] and in [2] was > 3 h each time.
For the compound `CC(=O)N1CC(N)C(c2ccc(Cl)cc2Cl)C1` (racemic), the half-life in [1] and in [2] was > 3 h each time.
`CCN(C)C(=O)N1CC(N)C(c2ccc(Cl)cc2Cl)C1` (racemic): the half-life in data set [1] and in data set [2] was > 3 h throughout.
Compound `CN(C)C(=O)c1cccc(-c2cc(N3CC(N)C(c4cc(F)c(F)cc4F)C3)ncn2)c1` (centres undefined) registered a Cmax in [3] of 1270 ng/mL. Further, the CL/F in [4] was 12.2 mL/min/kg. The bioavailability in [5] worked out at 42%. In the data set with Rattus norvegicus [6], this compound came in with an exposure (AUC) of 3140 ng·h/mL. Also, the Vdss in the data set on Rattus norvegicus [7] was found to be 1.77 L/kg. The results for the half-life in data set [1], in data set [8] and in data set [2] were > 3 h, 3.5 h and > 3 h, respectively.
`NC1CN(c2cc(-c3ccccc3)ncn2)CC1c1cc(F)c(F)cc1F` (centres undefined): the half-life in data set [1] and in data set [2] was > 3 h in each case.
In the case of `NC1CN(c2cc(-c3ccsc3)ncn2)CC1c1ccc(F)cc1Cl` (racemic), the half-life in data set [1] and in [2] was > 3 h in each case.
With `NC1CN(c2nccc(-c3ccsc3)n2)CC1c1ccc(Cl)cc1Cl` (racemic), the half-life in data set [1] and in [2] was > 3 h each time.
Take `CCOC(=O)N1CC(N)C(c2ccc(Cl)cc2Cl)C1` (racemic): the half-life in data set [1] and in data set [2] was > 3 h throughout.
Turning to `NC1CN(c2cc(-c3ccsc3)ncn2)CC1c1cc(F)c(F)cc1Cl` (racemic), the half-life in [1] and in data set [2] was > 3 h throughout.
On to `NC1CN(c2cc(-c3ccsc3)ncn2)CC1c1ccc(Cl)cc1Cl` (racemic), for which the half-life in [1] and in data set [2] was > 3 h each time.
With `NC1CN(C(=O)NCc2cccc(F)c2)CC1c1ccc(Cl)cc1Cl` (racemic), the half-life in data set [1] and in data set [2] was > 3 h in each case.
Consider `NC1CN(c2cc(-c3cccc(C(=O)O)c3)ncn2)CC1c1cc(F)c(F)cc1F` (centres undefined), for which the pKi on Prolyl endopeptidase was < 4.52; at Dipeptidyl peptidase 8 it was < 5.52; on Prolyl endopeptidase FAP, < 4.52; at Dipeptidyl peptidase 9 it was < 5.52. Further, the concentration in data set [3] peaked (Cmax) at 176 ng/mL. The CL/F in data set [4] is 18.3 mL/min/kg. Moreover, the bioavailability in data set [5] was 18%. The exposure (AUC) in the data set on Rattus norvegicus [6] stood at 652 ng·h/mL. For the same compound, the pIC50 on Cytochrome P450 3A4 and on Cytochrome P450 2D6 was < 5.00 in each case. Moreover, the Vdss with Rattus norvegicus [7] is 1.78 L/kg. The half-life is > 3 h in data set [1], 6.8 h in data set [8] and > 3 h in data set [2].
`NC1CN(c2ncccn2)CC1c1ccc(Cl)cc1Cl` (racemic): the half-life in data set [1] and in [2] was > 3 h each time.
With `NC1CN(c2cc(-c3ccsc3)ncn2)CC1c1cc(F)c(F)cc1F` (racemic), the pIC50 is < 5.00 at Cytochrome P450 2C9, < 5.00 against Cytochrome P450 3A4 and 7.01 at Cytochrome P450 2D6. In addition, the half-life in data set [1] and in data set [2] was > 3 h in each case.
`CS(=O)(=O)c1cc(F)cc(-c2cc(N3CC(N)C(c4cc(F)c(F)cc4F)C3)ncn2)c1` (centres undefined): the half-life in data set [1] and in data set [2] was > 3 h throughout.
`Cc1ccc(S(=O)(=O)N2CC(N)C(c3ccc(Cl)cc3Cl)C2)cc1` (racemic): the half-life in data set [1] and in data set [2] was > 3 h in each case.
On to `COc1ccc(-c2cnc(N3CC(N)C(c4ccc(Cl)cc4Cl)C3)nc2)cc1` (racemic), for which the half-life in [1] and in data set [2] was > 3 h in each case.
For `NC1CN(Cc2ccccc2)CC1c1ccc(Cl)cc1Cl` (centres undefined), the half-life in data set [1] and in data set [2] was > 3 h each time.
With `NC1CN(c2nccc(-c3ccccc3)n2)CC1c1ccc(Cl)cc1Cl` (racemic), the half-life in [1] and in data set [2] was > 3 h throughout.
As for `NC1CN(c2ccnc(-c3ccsc3)n2)CC1c1ccc(Cl)cc1Cl` (racemic), the half-life in data set [1] and in [2] was > 3 h in each case.
Consider `NC1CN(c2cc(-c3cccc(S(=O)(=O)N4CCOCC4)c3)ncn2)CC1c1cc(F)c(F)cc1F` (centres undefined), for which the pKi at Prolyl endopeptidase is < 4.52; at Dipeptidyl peptidase 4 [9], 8.49; on Dipeptidyl peptidase 4 [10] it was 8.77; at Prolyl endopeptidase FAP, < 4.52. The same compound came in with a Cmax in [3] of 347 ng/mL. Further, the CL/F in data set [4] is 34.8 mL/min/kg. The negative logarithm of the IC50 (pIC50) at Cytochrome P450 2C9, on Cytochrome P450 3A4 and against Cytochrome P450 2D6 was < 5.00 in each case. Further, in data set [5], the bioavailability came to 21%. The AUC in the data set on Rattus norvegicus [6] was determined as 515 ng·h/mL. The same compound returned a Vdss with Rattus norvegicus [7] of 1.84 L/kg. Besides, the values for the half-life in data set [1], in [8] and in data set [2] were > 3 h, 1.1 h and > 3 h, respectively.
